This is a sample that favours compounds with a hit; in the whole collection about 2.9% have one here.
SUMO HTRF inh – inhibitors of in vitro SUMOylation cascade, primary screen, biochemical, HTRF, uHTS; SUMO-conjugating enzyme UBC9 (Homo sapiens), P63279; HTRF SUMOylation assay, SAE1/SAE2 + UBC9; inhibition, % at 35 µM; actives 0.36% (n = 290,000); AID 2006, 2009; in the data active means inhibition above about 50%, passing the limit was not always enough
Target sequence (P63279 whole entry, looked up): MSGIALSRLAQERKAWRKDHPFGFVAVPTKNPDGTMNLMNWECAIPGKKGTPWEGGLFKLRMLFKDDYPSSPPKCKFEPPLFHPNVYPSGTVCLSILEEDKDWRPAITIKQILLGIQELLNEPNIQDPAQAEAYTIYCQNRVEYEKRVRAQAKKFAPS
FID counter – compounds displacing fluorescent DNA intercalator, primary screen, artefact control for HCV NS3 helicase inhibitor project, biochemical, FID fluorescence; inhibition, % at 7.9 µM; actives 0.17% (n = 290,000); DNA fluorescent intercalator displacement; AID 1845, 2009; in the data active means inhibition above about 37%;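 further: 0% = vehicle and 100% = reference compound; higher means more ethidium bromide displaced from hairpin DNA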
Mot1-301 SUMO – yeast Mot1-301 growth rescue at high temperature, primary screen, SUMOylation pathway inhibitor project, S. cerevisiae, ATP luminescence, 38.5C. S. cerevisiae Mot1-301 growth rescue; percent above DMSO median, 100 means doubled. growth rescue, % at 18.8 µM. actives 1% (n = 320,000). AID 2716, 2010;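 active means every valid replicate shows activation above 250% relative to neutral control wells; inactive means the rest, any valid replicate at or below 250%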;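 further: OY570 slx delta 5 strain wells were the positive control but not used for scaling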
IMP-1 inhibitor – IMP-1 metallo-beta-lactamase inhibitors, primary screen, biochemical, epi-absorbance readout, Pseudomonas aeruginosa enzyme; actives 0.45% (n = 290,000); inhibition, % at 5.6 µM; purified IMP-1, nitrocefin hydrolysis, epi-absorbance fluorescence;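 active means inhibition above the mean plus 3 SD of all compounds in the same screening run, cut at about 4.5% in these data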;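 further: 0% = IMP-1 with DMSO and 100% = DMSO wells lacking enzyme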
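System: purified IMP-1; amount: IMP-1 0.2 nM before substrate addition; compound: single dose, 5.6 µM; times: 25 °C, 15 min preincubation, 25 min reaction; signal: Epi-absorbance via hydrolysed-nitrocefin quenching of white-plate fluorescence, 480/530 nm, EDTA stop; benchmarks: DMSO with and without IMP-1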
NALP1 yeast inh – NALP1 inflammasome inhibitors in reconstituted yeast, colorimetric, S. cerevisiae, triplicate retest | S. cerevisiae NALP1/ASC/caspase-1 growth, X-gal OD620, 72 h | inhibition, % at 10 µM | actives 0.61% (n = 280,000); in the data active means inhibition mostly above about 24%, no sharp cut-off; inactive means mostly below about 32%
VIM-2 inh – VIM-2 metallo-beta-lactamase inhibitors, primary screen, biochemical, epi-absorbance readout, Pseudomonas aeruginosa enzyme; purified VIM-2, nitrocefin hydrolysis, epi-absorbance fluorescence; inhibition, % at 5.6 µM; actives 0.89% (n = 290,000);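 active means inhibition above the mean of all tested compounds plus 3 SD, cutoff set per screening run, cut at about 7.5% in these data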;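 further: red hydrolysis product quenches plate fluorescence so inhibitors raise well fluorescence; 0% = enzyme with DMSO and 100% = DMSO without enzyme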
An asterisk follows results filed as active.

Results for COc1ccccc1C(=O)Nc1sc2c(c1C(=O)NCc1ccco1)CCCC2 ?
SUMO HTRF inh: 60.9*; FID counter: -0.1; Mot1-301 SUMO: 3.0; IMP-1 inhibitor: 2.7; NALP1 yeast inh: -5.0; VIM-2 inh: -2.7

How did O=C(O)C1=C(C(=O)N2CCN(C(=O)c3ccco3)CC2)CCCC1 do in these assays?
SUMO HTRF inh: 20.2; FID counter: 0.7; Mot1-301 SUMO: 1.9; IMP-1 inhibitor: 12.3*; NALP1 yeast inh: 17.8; VIM-2 inh: 3.2

Results for Cc1ccc(S(=O)(=O)/N=C2/C=C(Sc3ncn[nH]3)C(=O)c3ccccc32)c(C)c1 ?
SUMO HTRF inh: 95.5*; FID counter: -9.5; Mot1-301 SUMO: -5.3; IMP-1 inhibitor: -3.0; NALP1 yeast inh: 23.5; VIM-2 inh: -1.4

Results for FC(F)(F)c1cccc(-c2cc(C3CCNCC3)[nH]n2)c1 ?
SUMO HTRF inh: -21.1; FID counter: -2.1; Mot1-301 SUMO: -5.2; IMP-1 inhibitor: -3.4; NALP1 yeast inh: 10.6; VIM-2 inh: 1.7

How did Cc1cc(=O)oc2cc(OCC(=O)NCCCn3ccnc3)ccc12 do in these assays?
SUMO HTRF inh: 3.4; FID counter: -1.0; Mot1-301 SUMO: 2.3; IMP-1 inhibitor: -2.9; NALP1 yeast inh: 12.4; VIM-2 inh: 12.1*

What do the screens show for `CC(=O)N1CCN(c2ccc(NC(=O)c3cccc([N+](=O)[O-])c3)cc2)CC1`?
SUMO HTRF inh: -0.5; FID counter: -10.9; Mot1-301 SUMO: -5.9; IMP-1 inhibitor: -3.2; NALP1 yeast inh: -8.2; VIM-2 inh: -2.2

Results for COc1ccc2c(c1)Cc1sc(NC(C)=O)nc1-2 ?
SUMO HTRF inh: 65.1; FID counter: 4.2; Mot1-301 SUMO: 8.6; IMP-1 inhibitor: 10.7*; NALP1 yeast inh: 9.8; VIM-2 inh: 2.6

What do the screens show for `CCNc1sc(C(=O)OCC)c(N)c1C#N`?
SUMO HTRF inh: 0.0; FID counter: -4.0; Mot1-301 SUMO: 12.5; IMP-1 inhibitor: -0.3; NALP1 yeast inh: 15.4; VIM-2 inh: 0.3

What do the screens show for `COc1ccc(NC(=O)CCC(=O)c2cccs2)cc1S(=O)(=O)Nc1ccccc1Cl`?
SUMO HTRF inh: -18.6; FID counter: -6.8; Mot1-301 SUMO: -2.4; IMP-1 inhibitor: 5.2*; NALP1 yeast inh: 27.2; VIM-2 inh: -2.0

How did COc1cc(-n2c(C)nc3cccnc32)c(Cl)cc1C(=O)O do in these assays?
SUMO HTRF inh: -9.8; FID counter: -1.3; Mot1-301 SUMO: 0.7; IMP-1 inhibitor: -2.0; NALP1 yeast inh: 6.1; VIM-2 inh: -4.5

What do the screens show for `COCCCn1c(-c2ccccc2Cl)n[nH]c1=S`?
SUMO HTRF inh: 2.7; FID counter: -7.0; Mot1-301 SUMO: 9.3; IMP-1 inhibitor: -0.5; NALP1 yeast inh: -3.0; VIM-2 inh: 10.3*

What do the screens show for `O=C(Nc1ccccc1O)c1cc(S(=O)(=O)N2CCOCC2)c(Cl)cc1Cl`?
SUMO HTRF inh: 60.2*; FID counter: -15.4; Mot1-301 SUMO: -21.6; IMP-1 inhibitor: -3.0; NALP1 yeast inh: -11.4; VIM-2 inh: -4.1

What do the screens show for `O=C(CCCc1nc(-c2ccccc2Cl)no1)NCc1cccnc1`?
SUMO HTRF inh: 7.5; FID counter: -4.1; Mot1-301 SUMO: 24.4; IMP-1 inhibitor: 5.7*; NALP1 yeast inh: 3.9; VIM-2 inh: -3.0

How did CCN(C(=O)c1cc2c(=O)n3ccccc3nc2s1)C1CCCCC1 do in these assays?
SUMO HTRF inh: 30.6; FID counter: -31.4; Mot1-301 SUMO: 1.1; IMP-1 inhibitor: -3.5; NALP1 yeast inh: 8.8; VIM-2 inh: 2.9

What do the screens show for `CCOC(=O)c1cc(-c2ccc(/C=C3/C(=O)N(c4ccc(C(=O)O)cc4)N=C3C)o2)ccc1Cl`?
SUMO HTRF inh: 50.0; FID counter: -2.7; Mot1-301 SUMO: 18.8; IMP-1 inhibitor: -3.9; NALP1 yeast inh: -0.5; VIM-2 inh: -3.7

What do the screens show for `CC(O)c1nc2ccccc2n1C(C)c1ccccc1` (centres undefined)?
SUMO HTRF inh: 19.3; FID counter: -8.7; Mot1-301 SUMO: -3.0; IMP-1 inhibitor: -2.5; NALP1 yeast inh: 8.4; VIM-2 inh: -1.7

What do the screens show for `CCOC(=O)c1cnc(-n2nc(C)cc2C)nc1Nc1ccc(C)cc1`?
SUMO HTRF inh: 19.6; FID counter: -2.7; IMP-1 inhibitor: -3.5; NALP1 yeast inh: 19.0; VIM-2 inh: 1.1
